Reference: ChEMBL document CHEMBL1138361, “4-acyl-1-(4-aminoalkoxyphenyl)-2-ketopiperazines as a novel class of non-brain-penetrant histamine H3 receptor antagonists” (J Med Chem, 2007)
Each block holds one compound with its values, some of them ahead of it.

Assays:
[1] = Partition coefficient, log D at pH 7.4; type: physicochemical; details: octanol/water
Outline: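 Compound in phosphate buffer was shaken with buffer-saturated octanol (3 × 50 inversions). Phases were separated by centrifugation at 300g for 15 min. Both phases were quantified by HPLC, and log D was calculated from peak areas normalized to injection volume.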

[2] = Clearance in Beagle dog at 1.0 mg/kg, iv; type: ADME, organism-based, Canis lupus familiaris; parameters: dose 1 mg/kg, route intravenous; details: in vivo
Outline: (§1)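 Single iv and oral doses given to male CD Sprague-Dawley rats (1 mg/kg iv, 3 mg/kg po) and male Beagle dogs (1 mg/kg iv, 2 mg/kg po). Vehicle was a DMSO-PEG 200-water (5:45:50) solution. Serial and terminal blood samples were taken at time points up to 7, 12 or 24 h postdose.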

[3] = Volume of distribution in Beagle dog at 1.0 mg/kg, iv; type: ADME, organism-based, Canis lupus familiaris; parameters: dose 1 mg/kg, route intravenous; details: in vivo; outline: as §1
[4] = Half life in Beagle dog at 1.0 mg/kg, iv; type: ADME, organism-based, Canis lupus familiaris; parameters: dose 1 mg/kg, route intravenous; details: in vivo; outline: as §1
[5] = Ratio of drug level in brain to blood in CD Sprague-Dawley rat at 1 mg/kg, iv after 5 mins; type: ADME, organism-based; parameters: dose 1 mg/kg, route intravenous; details: brain and blood
Outline: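 Male CD Sprague-Dawley rats were dosed iv in DMSO-PEG 200-water (5:45:50). Blood and brain were collected 5 min postdose under terminal isoflurane anesthesia. Blood was protein-precipitated; brain was homogenized and extracted. Parent drug was quantified by LCMS/MS.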

[6] = Cmax in CD Sprague-Dawley rat at 3.0 mg/kg, po; type: ADME, organism-based; parameters: dose 3 mg/kg, route oral; details: in vivo; outline: as §1
[7] = Cmax in CD Sprague-Dawley rat at 1.0 mg/kg, iv; type: ADME, organism-based; parameters: dose 1 mg/kg, route intravenous; details: in vivo; outline: as §1
[8] = Tmax in CD Sprague-Dawley rat at 3.0 mg/kg, po; type: ADME, organism-based; parameters: dose 3 mg/kg, route oral; details: in vivo; outline: as §1
[9] = Tmax in CD Sprague-Dawley rat at 1.0 mg/kg, iv; type: ADME, organism-based; parameters: dose 1 mg/kg, route intravenous; details: in vivo; outline: as §1
[10] = AUC in CD Sprague-Dawley rat at 3.0 mg/kg, po; type: ADME, organism-based; parameters: dose 3 mg/kg, route oral; details: plasma; outline: as §1
[11] = AUC in CD Sprague-Dawley rat at 1.0 mg/kg, iv; type: ADME, organism-based; parameters: dose 1 mg/kg, route intravenous; details: plasma; outline: as §1
[12] = Clearance in CD Sprague-Dawley rat at 1.0 mg/kg, iv; type: ADME, organism-based; parameters: dose 1 mg/kg, route intravenous; details: in vivo; outline: as §1
[13] = Volume of distribution in CD Sprague-Dawley rat at 1.0 mg/kg, iv; type: ADME, organism-based; parameters: dose 1 mg/kg, route intravenous; details: in vivo; outline: as §1
[14] = Half life in CD Sprague-Dawley rat at 1.0 mg/kg, iv; type: ADME, organism-based; parameters: dose 1 mg/kg, route intravenous; details: in vivo; outline: as §1
[15] = Cmax in Beagle dog at 2.0 mg/kg, po; type: ADME, organism-based, Canis lupus familiaris; parameters: dose 2 mg/kg, route oral; details: in vivo; outline: as §1
[16] = Cmax in Beagle dog at 1.0 mg/kg, iv; type: ADME, organism-based, Canis lupus familiaris; parameters: dose 1 mg/kg, route intravenous; details: in vivo; outline: as §1
[17] = Tmax in Beagle dog at 2.0 mg/kg, po; type: ADME, organism-based, Canis lupus familiaris; parameters: dose 2 mg/kg, route oral; details: in vivo; outline: as §1
[18] = Tmax in Beagle dog at 1.0 mg/kg, iv; type: ADME, organism-based, Canis lupus familiaris; parameters: dose 1 mg/kg, route intravenous; details: in vivo; outline: as §1
[19] = AUC in Beagle dog at 2.0 mg/kg, po; type: ADME, organism-based, Canis lupus familiaris; parameters: dose 2 mg/kg, route oral; details: plasma; outline: as §1
[20] = AUC in Beagle dog at 1.0 mg/kg, iv; type: ADME, organism-based, Canis lupus familiaris; parameters: dose 1 mg/kg, route intravenous; details: plasma; outline: as §1
[21] = Oral bioavailability in Beagle dog at 2.0 mg/kg, po; type: ADME, organism-based, Canis lupus familiaris; details: in vivo; outline: as §1

logD [1]: -0.95
SMILES: O=C(c1ccc(C(=O)N2CCN(c3ccc(OCCCN4CCCCC4)cc3)C(=O)C2)cc1)N1CCC1

logD [1]: 1.3
SMILES: Cc1ccc(C(=O)N2CCN(c3ccc(OC4CCN(C5CCC5)CC4)cc3)C(=O)C2)cc1

logD [1]: -0.46
SMILES: CS(=O)(=O)c1ccc(C(=O)N2CCN(c3ccc(OC4CCN(C5CCCC5)CC4)cc3)C(=O)C2)cc1

logD [1]: 0.1
SMILES: O=C(c1ccc(F)cc1F)N1CCN(c2ccc(OCCCN3CCCCC3)cc2)C(=O)C1

logD [1]: 0.15
SMILES: O=C(c1ccc(F)cc1F)N1CCN(c2ccc(OCCCN3CCCCCC3)cc2)C(=O)C1

logD [1]: -0.38
SMILES: O=C(c1cc(F)cc(F)c1)N1CCN(c2ccc(OCCCN3CCCC3)cc2)C(=O)C1

logD [1]: 0.73
SMILES: O=C(c1ccccc1)N1CCN(c2ccc(OC3CCN(C4CCC4)CC3)cc2)C(=O)C1

logD [1]: 0.06
SMILES: CC(C)N1CCC(Oc2ccc(N3CCN(C(=O)c4cc(F)cc(F)c4)CC3=O)cc2)CC1

Log D [1]: 0.11
clearance [2]: 9 mL/min/kg
Vd [3]: 2.9 L/kg
half-life [4]: 4.3 h
SMILES: O=C(c1ccc(F)cc1)N1CCN(c2ccc(OCCCN3CCCCC3)cc2)C(=O)C1

SMILES: CC(C)(C)C(=O)N1CCN(c2ccc(OCCCN3CCCCC3)cc2)C(=O)C1.Cl
logD [1]: -0.02
Kp at 5 min [5]: 0.1

logD [1]: -0.47
SMILES: O=C(c1ccc(F)cc1)N1CCN(c2ccc(OCCCN3CCCCCC3)cc2)C(=O)C1

logD [1]: -1.07
SMILES: N#Cc1ccc(C(=O)N2CCN(c3ccc(OCCCN4CCCC4)cc3)C(=O)C2)cc1

logD [1]: 0.99
SMILES: O=C(c1cc(F)cc(F)c1)N1CCN(c2ccc(OC3CCN(C4CCC4)CC3)cc2)C(=O)C1

logD [1]: 0.38
Kp at 5 min [5]: 0.2
Cmax [6]: 149 ng/mL
Cmax [7]: 350 ng/mL
Tmax [8]: 1 h
Tmax [9]: 4.8 min
AUC [10]: 1150 ng·h/mL
AUC [11]: 601 ng·h/mL
clearance [12]: 27 mL/min/kg
Vd [13]: 2.2 L/kg
half-life [14]: 1.4 h
Cmax [15]: 294 ng/mL
Cmax [16]: 419 ng/mL
Tmax [17]: 1 h
Tmax [18]: 4.8 min
AUC [19]: 1540 ng·h/mL
AUC [20]: 1100 ng·h/mL
clearance [2]: 15 mL/min/kg
Vd [3]: 2.3 L/kg
half-life [4]: 2.3 h
bioavailability [21]: 69%
SMILES: N#Cc1ccc(C(=O)N2CCN(c3ccc(OC4CCN(C5CCC5)CC4)cc3)C(=O)C2)cc1.O=CO

logD [1]: 0.37
SMILES: N#Cc1ccc(C(=O)N2CCN(c3ccc(OC4CCN(C5CCCC5)CC4)cc3)C(=O)C2)cc1

logD [1]: -0.41
SMILES: CS(=O)(=O)c1cccc(C(=O)N2CCN(c3ccc(OC4CCN(C5CCCC5)CC4)cc3)C(=O)C2)c1

logD [1]: -1.19
SMILES: CS(=O)(=O)c1ccc(C(=O)N2CCN(c3ccc(OCCCN4CCCCC4)cc3)C(=O)C2)cc1

logD [1]: 0.14
Cmax [6]: 40 ng/mL
Cmax [7]: 342 ng/mL
Tmax [8]: 7 h
Tmax [9]: 4.8 min
AUC [10]: 355 ng·h/mL
AUC [11]: 536 ng·h/mL
clearance [12]: 31 mL/min/kg
Vd [13]: 2 L/kg
half-life [14]: 1.3 h
SMILES: O=C(c1ccc(F)cc1)N1CCN(c2ccc(OCCCN3CCCC3)cc2)C(=O)C1.O=CO

logD [1]: -0.09
SMILES: O=C(c1ccccc1)N1CCN(c2ccc(OCCCN3CCCCC3)cc2)C(=O)C1

logD [1]: -0.38
SMILES: N#Cc1ccc(C(=O)N2CCN(c3ccc(OCCCN4CCCCC4)cc3)C(=O)C2)cc1

logD [1]: 1.52
SMILES: O=C(c1ccc(Cl)cc1)N1CCN(c2ccc(OC3CCN(C4CCCC4)CC3)cc2)C(=O)C1

logD [1]: -0.05
SMILES: CC(C)N1CCC(Oc2ccc(N3CCN(C(=O)c4ccc(F)cc4F)CC3=O)cc2)CC1

logD [1]: -0.29
Kp at 5 min [5]: 0.1
SMILES: O=C(c1ccc(C(=O)N2CCN(c3ccc(OC4CCN(C5CCC5)CC4)cc3)C(=O)C2)cc1)N1CCC1.O=CO

logD [1]: 0.24
SMILES: O=C(c1cc(F)cc(F)c1)N1CCN(c2ccc(OCCCN3CCCCCC3)cc2)C(=O)C1
